Only some compounds are listed: those with a hit (about 0.72% of all), similar ones and a draw of the others.
mIAP block = mouse IAP inhibition; purified mouse IAP, CDP-Star luminescence, 30 min; actives 0.2% (n = 330,000); inhibition, % at 10 µM;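 active means inhibition of at least 40% at 10 µM in the primary screen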;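 further: plate controls were DMSO with enzyme for no effect and no enzyme wells for full effect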
bIAP inh = blocks bovine intestinal alkaline phosphatase activity; purified bovine IAP, CDP-star luminescence, 30 min; inhibition, % at 20 µM; AID 1019; 190,000 tested, under 10 active;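 active means over 50% inhibition of intestinal alkaline phosphatase at 20 µM in the single-dose screen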
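test system = bovine IAP enzyme | medium = DEA buffer 100 mM, pH 9.8, with MgCl2 1.0 mM, ZnCl2 0.02 mM | detection = luminescence | dosing = single compound dose of 20 µM, 2% DMSO final | incubation = 30 min reaction at room temperature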
hIAP activ = human IAP activation; P09923; purified human IAP, CDP-Star luminescence, 30 min; active compounds read high; 1 = vehicle-only enzyme, 0 = enzyme-free background; activation factor at 10 µM; actives 0.16% (n = 330,000);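 active means activation factor of the enzyme at least 2-fold when tested at 20 µM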
Target sequence (P09923 whole entry, looked up): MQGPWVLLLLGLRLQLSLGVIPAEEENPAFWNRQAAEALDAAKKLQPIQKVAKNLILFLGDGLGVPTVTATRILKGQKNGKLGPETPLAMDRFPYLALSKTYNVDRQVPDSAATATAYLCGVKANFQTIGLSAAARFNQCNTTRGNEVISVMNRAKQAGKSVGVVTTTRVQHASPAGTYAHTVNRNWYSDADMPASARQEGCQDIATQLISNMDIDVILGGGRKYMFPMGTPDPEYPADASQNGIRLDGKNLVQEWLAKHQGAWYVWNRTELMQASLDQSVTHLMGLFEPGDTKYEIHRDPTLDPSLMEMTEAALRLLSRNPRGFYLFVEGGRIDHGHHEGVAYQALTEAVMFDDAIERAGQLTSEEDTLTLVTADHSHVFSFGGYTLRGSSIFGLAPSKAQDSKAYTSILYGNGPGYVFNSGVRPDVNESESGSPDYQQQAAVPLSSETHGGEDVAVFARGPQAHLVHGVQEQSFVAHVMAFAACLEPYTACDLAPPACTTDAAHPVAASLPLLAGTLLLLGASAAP
mIAP activ = increases mouse intestinal alkaline phosphatase activity; muIAP, CDP-Star luminescence, 30 min; active compounds read high; 1 = vehicle-only enzyme signal, 0 = enzyme-free wells; activation factor at 10 µM; actives 0.24% (n = 330,000);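 active means activation factor of at least 2 at 20 µM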
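Assay system: mouse IAP enzyme; reagent: chemiluminescent substrate CDP-Star; dosing: test compounds delivered from DMSO solution; schedule: 30 min at room temperature; measured by: luminescence from enzymatic CDP-Star hydrolysis; controls: DMSO-only wells and no-enzyme negative control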
bIAP activator = increases bovine intestinal alkaline phosphatase activity | purified bovine IAP, CDP-star luminescence, 30 min; active compounds read high; fold of DMSO-control signal, blank-subtracted | activation factor at 20 µM | actives 0.17% (n = 200,000);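 active means activation factor of 2 or more at 20 µM, a signal rise over negative controls twice the positive control's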
hIAP inh = blocks human intestinal alkaline phosphatase. purified IAP, CDP-Star luminescence, 30 min. AID 2544. actives 0.12% (n = 330,000). P09923. inhibition, % at 10 µM;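 active means inhibition reaching a set limit with compound at 10 µM in the primary screen, cut at about 35% in these data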;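 further: plate controls were DMSO wells with enzyme for no effect and no-enzyme buffer wells for full effect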
* = called active by the depositor; i = inactive; x = no result shown.

SMILES	mIAP block	bIAP inh	hIAP activ	mIAP activ	bIAP activator	hIAP inh
O=C(Nc1ccccc1)NC1(C(=O)N2CCN(C(=O)c3ccco3)CC2)CCCCC1	-15.9	i	1.04	1.16	6.3*	-4.3
O=C(O)CCCN1C(=O)/C(=C\c2ccco2)SC1=S	x	5.6	x	x	0.9	x
O=c1oc(C2(O)CCCCC2)cc2ccc(-c3ccc4[nH]ccc4c3)cc12	1.2	x	1.09	0.988	x	-9.3
COc1cc(C(=O)N2CCN(C(=O)CC(C)C)CC2)cc(OC)c1OC	40.3*	0.5	1.07	0.597	1	-6.6
Oc1ccccc1/C=N/Nc1cccc2cccnc12	18.0	-173.3	0.989	0.821	2.7*	1.1
Cc1cc(C2N=C(N)Nc3nc4ccccc4n32)c(C)n1-c1ccccc1Cl (stereo unspecified)	-95.9	-312.2	0.805	1.96	4.1*	19.5
CCCNC(=O)c1ccc2c(c1)C1C3CCC(C3)C1C(c1ccccc1)N2 (stereo unspecified)	-46.9	-96.2	0.988	1.47	2*	1.2
O=c1[nH]c2cc(Cl)c([N+](=O)[O-])nc2[nH]1	53.5*	37.5	0.867	0.465	0.6	13.3
O=C1CCCCN1CC(=O)N1CCCC(Nc2ccc(F)cc2)C1 (stereo unspecified)	44.3*	x	1.42	0.557	x	-42.4
CCOC(=O)c1ccc(NC(=O)NC2CCN(CC(=O)NCc3ccc4c(c3)OCO4)CC2)cc1	-127.0	-23.7	1.03	2.27*	1.2	-2.7
O=C(Nc1cccc2ccccc12)NC1CCCCC1O (stereo unspecified)	-35.2	x	1.16	1.35	x	-16.3
S=C(NCc1cccs1)Nc1cc(Cl)cc(Cl)c1	-300.4	x	1.1	4*	x	-9.6
COc1ccccc1-n1c(=S)[nH]c2c(sc(=S)n2-c2ccccc2C)c1=O	6.7	4.8	0.987	0.933	1	1.3
Cc1cc2cc(CNC(=S)NCc3ccccc3)ccc2n1C	-128.7	6.7	1.04	2.29*	0.9	-3.7
COCCCNC(=S)Nc1ccccc1C	8.0	12.7	0.856	0.92	0.9	14.4
O=C(Nc1nnc(C2CC2)s1)c1cncc(Br)c1	6.1	x	1.03	0.939	x	-2.7
COC(=O)c1ccc(NC(=S)NC2CC3CCC2C3)cc1 (stereo unspecified)	-201.7	-15.5	1.15	3.02*	1.2	-14.7
O=C(Nc1ccccc1)Nc1cccc(Cl)c1Cl	-191.6	13.2	1.03	2.92*	0.9	-3.0
COCC(=O)N1CCC(Oc2ccc(C(=O)NC3Cc4ccccc4C3)cc2)CC1	-0.6	x	1.2	1.01	x	-19.8
O=C(NCCc1ccccc1)c1cc(-c2ccccc2)c(N2CCOCC2)s1	-181.3	x	1.16	2.81*	x	-15.9
CC(=O)OCC(=O)[C@@]1(O)CC[C@H]2[C@@H]3CCC4=CC(=O)C=C[C@]4(C)[C@H]3[C@@H](O)C[C@@]21C	-17.4	x	1.05	1.17	380*	-5.4
CCOC(=O)c1ccc(NC(=O)NCc2ccccc2OC)cc1	-135.0	-15.6	1.32	2.35*	1.2	-31.6
O=C(Nc1ccccc1)Nc1ccc(Br)c(Cl)c1	-234.4	0.1	1.29	3.34*	1	-28.8
CCOc1ccccc1NC(=S)N1C2CCC1CC(NC(=O)NC13CC4CC(CC(C4)C1)C3)C2 (stereo unspecified)	-112.3	-55.0	0.973	2.12*	1.6	2.7
Cc1ccc(-n2ncc3c(NNC(=O)c4ccco4)ncnc32)c(C)c1	-1.9	-45.6	2.98*	1.02	1.5	-197.5
SMILES	mIAP block	bIAP inh	hIAP activ	mIAP activ	bIAP activator	hIAP inh
c1ccc(-c2c(-c3ccccc3)n(Cc3ccco3)c3ncnc(NCCCn4ccnc4)c23)cc1	-7.2	i	0.974	1.07	49.1*	2.6
O=C(NCCCc1ccccc1)Nc1ccccc1	-34.9	1.8	1.01	1.35	1	-1.0
Cc1ccccc1Cn1nc(C)c(NC(=O)C2c3ccccc3Oc3ccccc32)c1C	-348.8	2.5	1.06	4.49*	1	-6.0
O=C(Nc1ccc(F)c(Cl)c1)Nc1ccc(Cl)cn1	-4.9	-8.0	0.992	1.05	1.1	0.8
COc1ccc2oc(C(=O)NC3(C)CCS(=O)(=O)C3)c(C)c2c1 (stereo unspecified)	-2.4	x	1.17	1.02	x	-17.3
C[C@H](CO)N1C[C@H](C)[C@@H](CN(C)Cc2ccc(Oc3ccccc3)cc2)Oc2c(NC(=O)c3ccncc3)cccc2C1=O	11.6	x	1.06	0.884	x	-6.2
O=C(NCc1ccccc1)NC1(C(=O)N2CCN(c3ccccc3)CC2)CCCCC1	-125.1	-112.7	0.897	2.25*	2.1*	10.3
COc1ccc(NC(=O)NC2CCCc3ccccc32)c(OC)c1 (stereo unspecified)	-12.9	x	1.03	1.13	x	-3.5
Cc1ccc(OCCn2cnc3ccccc3c2=O)c([N+](=O)[O-])c1	-3.5	29.0	1.08	1.03	0.7	-7.6
O=C(COC(=O)C12CC3CC(CC(C3)C1)C2)NNC(=O)c1ccccc1	-8.7	x	1.29	1.09	x	-29.0
CCc1ccccc1NC(=S)NC1CC2CCCC(C1)N2Cc1cccs1 (stereo unspecified)	-139.8	-43.4	0.931	2.4*	1.4	6.9
COc1ccccc1CN(C)C(=O)C(c1ccccc1)c1ccccc1	7.6	x	1.01	0.924	x	-1.5
O=C(Nc1n[nH]c(C2CCCCC2)n1)C1CCCCC1	-133.0	i	0.913	2.33*	8.1*	8.7
C[C@H](CO)N1C[C@H](C)[C@@H](CN(C)S(=O)(=O)c2cccs2)Oc2ccc(NC(=O)Nc3ccc4c(c3)OCO4)cc2C1=O	-116.4	x	0.984	2.16*	x	1.6
COc1cc(C(=O)NCC(=O)OCc2ccc(F)cc2)cc(OC)c1OC	-6.0	x	1.14	1.06	x	-13.5
Oc1ccc(C[C@@H]2CNCCN2CC2(c3ccccc3)CC2)cc1	5.6	x	1.14	0.944	x	-13.5
OCc1cc(-c2ccccn2)no1	-4.1	x	1.04	1.04	x	-4.3
Cc1ccc(N/C(N)=N/c2nc(CSc3nnc(C)s3)cc(=O)[nH]2)c(C)c1	-7.7	-110.7	1.67	1.08	2.1*	-67.0
Cc1cc(C)n2nc(C(=O)OCC(=O)Nc3ccc(C)c(S(=O)(=O)N4CCOCC4)c3)nc2n1	1.3	x	1.09	0.987	x	-9.5
O=c1ccc2ccc(OCCOc3cccc(Cl)c3)cc2o1	13.6	x	0.934	0.864	x	6.6
Cc1ccc(Cl)cc1-n1ncc2c(NNC(=O)c3ccco3)ncnc21	7.1	-37.2	2.4*	0.929	1.4	-140.2
